Compound activity (PubChem)
DDE Tn7 FP inh: DD(E)-Tn7 binding inhibition, primary FP screen; FP displacement of FITC-Tn7 peptide from fibrin DD(E); 0% = median of compound wells per plate; inhibition, % at 8.3 µM; hit rate 0.13% among 370,000;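 active means inhibition above the mean of compounds falling within the control limits plus 3 SD of them, cut at about 14% in these data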;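 further: 0% = plate median of compound wells and 100% = 10 µM Aha-Tn7 peptide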
Target sequence (P02675 whole entry, looked up): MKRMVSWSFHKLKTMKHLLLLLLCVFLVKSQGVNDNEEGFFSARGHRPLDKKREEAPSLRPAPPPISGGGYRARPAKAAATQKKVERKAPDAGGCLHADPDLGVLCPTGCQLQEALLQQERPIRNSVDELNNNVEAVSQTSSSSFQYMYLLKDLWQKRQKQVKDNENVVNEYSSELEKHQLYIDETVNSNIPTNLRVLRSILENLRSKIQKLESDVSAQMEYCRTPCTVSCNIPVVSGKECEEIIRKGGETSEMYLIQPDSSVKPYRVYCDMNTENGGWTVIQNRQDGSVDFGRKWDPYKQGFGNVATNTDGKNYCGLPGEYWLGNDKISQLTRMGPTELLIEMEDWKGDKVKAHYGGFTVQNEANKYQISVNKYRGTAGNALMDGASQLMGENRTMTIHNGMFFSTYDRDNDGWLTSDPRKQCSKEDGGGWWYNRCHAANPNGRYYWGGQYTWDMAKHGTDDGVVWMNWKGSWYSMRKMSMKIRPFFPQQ
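Assay system: human fibrin DD(E). Input: DD(E) 2 µM final. Medium: Tris buffer with calcium and detergent, pH 7.8. Compound dosing: single point at 8.3 µM. Timing: 10 min plus 3 h, room temperature. Technique: fluorescence polarization of the labelled Tn7 tracer. Read-out: percent inhibition. Replicates: singlicate testing.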
MT1-MMP act inh: blocks activation of human MT1-MMP; HT1080 RFP-PRO-GFP cells, GFP/RFP ratio fluorescence, overnight; percent of plate control window, DMSO zero; GFP/RFP ratio change, % at 20 µM; hit rate 0.061% among 360,000; AID 651647;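 active means GFP/RFP ratio change of at least 30% with cell ATP level not reduced by more than half and red fluorescence within 50% of control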
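Read-out: GFP/RFP fluorescence ratio; Test system: RFP-PRO-GFP reporter HT1080 cells; Compound dosing: single-point 20 µM compound, 1% DMSO; Times: overnight compound exposure at 37 °C.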
DDE Tn6 FP inh: inhibitors of Tn6 peptide binding to human fibrin DD(E). inhibition, % at 8.3 µM. P02675. hit rate 0.21% among 370,000. Fibrin DD(E) TRITC-Tn6 fluorescence polarization displacement;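 active means inhibition above a per-campaign cutoff: mean of compounds within control limits plus 3 SD, cut at about 15% in these data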;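 further: 0% = median of all compound wells on the plate and 100% = blocking peptide control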
ADAM10 inh: ADAM10 inhibition, QFRET primary screen. inhibition, % at 7 µM. recombinant ADAM10, EDANS/DABCYL FRET peptide cleavage, 3 h. O14672. AID 720582. hit rate 0.62% among 370,000;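 active means inhibition above a per-campaign cutoff equal to the mean of compounds falling between control-based bounds plus 3 SD, cut at about 20% in these data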;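 further: 0% = DMSO wells while the 100% control is not disclosed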
ADAM17 inh: inhibitors of human ADAM17 | recombinant ADAM17, EDANS/DABCYL FRET peptide cleavage | P78536 | inhibition, % at 6.95 µM | hit rate 0.83% among 370,000;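 active means inhibition above the mean of compounds lying between control limits plus 3 SD, set per campaign, cut at about 8.5% in these data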;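 further: 0% = DMSO-only wells as the low control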
ADAM10 ctr: inhibits human ADAM10 in ADAM17 exosite counter-screen. shares compounds with ADAM17 inh. recombinant ADAM10, EDANS/DABCYL FRET peptide cleavage, 3 h. inhibition, % at 6.95 µM. hit rate 47% among 2,900;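 active means mean inhibition over the triplicate runs exceeds the activity threshold set in the earlier primary screen, cut at about 20% in these data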;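 further: 0% = DMSO wells and 100% = marimastat wells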
ADAM17 confirm: human ADAM17 inhibition, confirmation | recombinant ADAM17, EDANS/DABCYL QFRET peptide cleavage | inhibition, % at 6.95 µM | hit rate 65% among 2,900 | shares compounds with ADAM17 inh;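 active means mean inhibition across replicates above the hit cutoff set in the primary screen, cut at about 8.5% in these data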;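 further: 0% = DMSO wells and 100% = marimastat wells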
Active calls of the source: *; · = no result given; ! = not active in a repeat. The list is not random: actives were taken first. Their share in the collection is about 1.6%.

SMILES	DDE Tn7 FP inh	MT1-MMP act inh	DDE Tn6 FP inh	ADAM10 inh	ADAM17 inh	ADAM10 ctr	ADAM17 confirm
Cc1oc2ccc(O)cc2c1C(=O)c1ccc([N+](=O)[O-])cc1	-2	-4	-5	3	2	·	·
CC1CCN(S(=O)(=O)c2ccc3c(c2)N(CC(=O)NCCCN2C(C)CCCC2C)C(=O)CO3)CC1 (configuration not stated)	3	-4	5	2	14*	0	8
Cc1ccc(C)n1NC(=O)c1cccs1	-1	-11	4	0	-3	·	·
CCc1nccn1CC(=O)c1ccc(O)c(O)c1	-11	·	0	2	-1	·	·
COc1ccc(OC)c(-c2csc(NC(=O)Cc3ccc(F)cc3)n2)c1	-9	-5	-3	10	8.6*	32*	16*
O=C(c1ccccc1)c1ccc(OCCO)cc1	-4	0	2	-3	0	·	·
OCCCn1c(C2CCCN2c2nc(-c3ccc(Cl)cc3)cs2)nc2cc(Cl)c(Cl)cc21 (configuration not stated)	1	4	2	19	9.1*	27*	12*
CCCC1CCC2(CC1)CCC2OC(=S)Nc1ccccc1C(F)(F)F (configuration not stated)	-6	·	2	2	-1	·	·
N#Cc1[nH]nc2nc[nH]c(=O)c12	-2	·	6	-3	-1	·	·
Cn1c(N)c(C(=O)COC(=O)Cc2ccc(Br)cc2)c(=O)n(C)c1=O	-5	-5	-6	-15	2	·	·
CCOC(=O)C1CSCCS(=O)(=O)N1Cc1ccc(F)cc1F (configuration not stated)	4	·	-2	-10	-3	·	·
COc1ccc(OCCC(=O)OCC(=O)Nc2cccc(S(=O)(=O)N3CCOCC3)c2)cc1	6	4	-3	5	2	·	·
COc1ccc(-c2cc(C3CCN(CC(O)C(F)(F)F)CC3)[nH]n2)cc1 (configuration not stated)	0	-1	-2	-4	1	·	·
COc1ccccc1CCn1cnc(-c2ccccc2)c1CC(C)C	0	·	-3	11	8.7*	18	9.1*
CC(=O)C1=CCC(c2ccc(Cl)cc2)N(S(=O)(=O)c2ccc(C)cc2)C1 (configuration not stated)	0	-1	-1	19	12*!	9	3
OCc1ccnc2c(O)cccc12	-5	-3	0	4	8.9*	14	4
Cc1cccc(-c2cccc3c4c([nH]c23)[C@@H]2C[C@H](N(C)C(=O)c3ccco3)[C@H]([C@H](C)O)C(=O)N2CC4)c1	-3	·	0	-31	-11	·	·
CCc1c(-c2ccc(OC)cc2)ncn1CCc1ccccc1OC	4	·	-3	4	3	·	·
Cc1cc(C(=O)Cn2nnc(-c3ccc(Cl)cc3)n2)c(C)n1CC1CCCO1 (configuration not stated)	-2	-6	-2	10	9.0*	17	9.6*
CCOC(=O)c1ccc(NC(=O)C2COc3ccccc3O2)cc1 (configuration not stated)	2	2	-9	5	0	·	·
COC(=O)[C@@H]1C[C@@]2(O)[C@H](O)[C@H](O)[C@H](O)C[C@H]2N1Cc1ccc(C(F)(F)F)cc1	2	-1	9	1	10*	7	6
O=Cc1ccc(Oc2cc(-c3ccccc3)nc(-c3ccccc3)n2)cc1	2	-4	1	-5	-4	·	·
NC(CSC(c1ccccc1)(c1ccccc1)c1cccc2ccccc12)C(=O)O (configuration not stated)	·	3	·	·	·	·	·
Cc1nc(SCc2nc3ccc(Cl)cc3[nH]2)c2oc3ccccc3c2n1	-8	-7	-3	5	9.8*	-11	2
Cc1onc(-c2ccc(Cl)cc2)c1-c1ccn(S(=O)(=O)c2ccccc2)n1	-1	·	-9	17	14*	11	10*
SMILES	DDE Tn7 FP inh	MT1-MMP act inh	DDE Tn6 FP inh	ADAM10 inh	ADAM17 inh	ADAM10 ctr	ADAM17 confirm
O=C(Cn1c(-c2ccccc2)noc1=O)Nc1ccc(N2CCCCCC2)cc1	-2	-6	9	17	11*	24*	17*
CN(C)c1ccc(N=Nc2ccccc2C(=O)OCC(=O)N2CCCCCC2)cc1	-1	25	6	18	13*	16	8.7*
N#CCC(CNc1ncc(C(F)(F)F)cc1Cl)OC(=O)c1ccc(Cl)cc1 (configuration not stated)	-1	-2	-4	16	8.7*	35*	16*
CC(=O)N1CCN(C(=O)CN2C(=O)CC(C)(C)S(=O)(=O)c3ccccc32)CC1	4	·	-3	-13	-2	·	·
O/N=C(\c1ccc(Cl)cc1Cl)c1ncc(C(F)(F)F)cc1Cl	0	-2	6	9	12*	29*	13*
COc1ccc(C2=NN(C(=O)CSC3=NN4CCCC(=O)N=C4S3)C(c3cccc(OC)c3OC)C2)cc1 (configuration not stated)	3	0	0	13	10*	-3	0
COC(=O)[C@]12C[C@H](CC(=O)NCc3ccc(OC)c(OC)c3)C(=O)N(CCc3ccc(OC)c(OC)c3)C1=C[C@H](C(C)C)O[C@@H]2C1CC1	4	·	6	-4	-4	·	·
C[C@H](CO)N1C[C@H](C)[C@@H](CN(C)C(=O)C2CC2)OCc2cn(nn2)CCCC1=O	2	·	0	-10	-4	·	·
O=C(CSc1nnc(Cc2ccccc2)n1-c1cccc(Cl)c1)N1CCOCC1	-2	-4	-1	-13	-1	·	·
c1ccc2oc(SCc3cn4ccsc4n3)nc2c1	3	1	-6	9	9.2*	7	8
Cc1ccccc1NC(=S)NCCc1c[nH]c2ccccc12	0	1	-3	-1	0	·	·
C=C(C)[C@@H]1CC2=C(OC)C(CC=C(C)C)(CC=C(C)C)C(=O)C(C(=O)c3ccccc3)=C2O1	1	·	-7	-3	4	·	·
S=c1nc2ccccc2c2nc(-c3ccccc3Cl)[nH]n12	-8	9	-4	7	3	·	·
C=CCOc1ccc(Br)cc1/C=N/O	-2	-2	-1	-6	-2	·	·
O=C(COC(=O)c1ccccc1)NCC1CCCO1 (configuration not stated)	2	9	7	3	-3	·	·
CC(=O)c1ccc(Sc2ccccc2N)c([N+](=O)[O-])c1	0	-4	-3	-99	-71	·	·
CC(C)(C)C1CCC(=O)C(C2(O)C(=O)Nc3ccccc32)C1 (configuration not stated)	-5	-4	-2	3	12*	-3	2
